Test results from ChEMBL document CHEMBL1149289, “Synthesis and antibacterial activity of new poly-S-lysine-porphyrin conjugates” (J Med Chem, 2004).

What was measured:
Staphylococcus aureus [1] = assay: Logarithmic survival of Staphylococcus aureus ATCC 25923 at 0.1 uM after 10 mins and irradiated with white light at the fluence rate of 50 mW/cm2 for 15 mins relative to control; assay type: functional; settings: ATCC 25923, light or radiation study
Procedure, shortened: (§1)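 S. aureus ATCC 25923 or MRSA 110 (PBS-washed, 10^8 to 10^9 cells/mL) were incubated with 0.1 μM photosensitizer for 10 min in the dark at room temperature. They were then irradiated with white light at 50 mW/cm² for varying times up to 30 min. Survival was read as cfu on BHA and divided by cfu of controls without photosensitizer.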

Escherichia coli [2] = assay: Drug uptake per mg of protein in Escherichia coli O4 at 5 uM after 10 mins; assay type: ADME, organism-based; settings: in vivo
Procedure, shortened: (§2)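 Bacterial suspensions (10^8 to 10^9 cells/mL in PBS) were incubated with porphyrin for 10 min in the dark at room temperature, then centrifuged. The pellet was digested in 2% aqueous SDS. Porphyrin was quantified by spectrofluorimetry and cell protein by modified Lowry assay (BSA standard). Uptake is given as nmol per mg cell protein.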

Staphylococcus aureus [3] = assay: Logarithmic survival of Staphylococcus aureus ATCC 25923 at 0.1 uM after 10 mins and irradiated with white light at the fluence rate of 50 mW/cm2 for 20 mins relative to control; assay type: functional; settings: ATCC 25923, light or radiation study; procedure, shortened: as §1
Staphylococcus aureus [4] = assay: Logarithmic survival of methicillin-resistant Staphylococcus aureus 110 at 0.1 uM after 10 mins and irradiated with white light at the fluence rate of 50 mW/cm2 for 5 mins relative to control; assay type: functional; settings: light or radiation study; procedure, shortened: as §1
Staphylococcus aureus [5] = assay: Drug uptake per mg of protein in Staphylococcus aureus ATCC 25923 at 2.5 uM after 10 mins; assay type: ADME, organism-based; settings: in vivo; procedure, shortened: as §2
Staphylococcus aureus [6] = assay: Drug uptake per mg of protein in methicillin-resistant Staphylococcus aureus 110 at 0.5 uM after 10 mins; assay type: ADME, organism-based; settings: in vivo; procedure, shortened: as §2
Staphylococcus aureus [7] = assay: Logarithmic survival of methicillin-resistant Staphylococcus aureus 110 at 0.1 uM after 10 mins and irradiated with white light at the fluence rate of 50 mW/cm2 for 1 min relative to control; assay type: functional; settings: light or radiation study; procedure, shortened: as §1
Staphylococcus aureus [8] = assay: Logarithmic survival of methicillin-resistant Staphylococcus aureus 110 at 2.5 uM after 10 mins and irradiated with white light at the fluence rate of 50 mW/cm2 for 30 mins relative to control; assay type: functional; settings: light or radiation study
Procedure, shortened: (§3)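 MRSA 110 grown aerobically at 37 °C on BHA. Stationary-phase cells were taken into BHI, washed twice in PBS and diluted to OD650 ~0.7 (10^8 to 10^9 cells/mL). Suspensions were held with photosensitizer for 10 min in the dark at room temperature, then given white light for 30 min. Cells were serially diluted, plated on BHA and counted after 16–20 h at 37 °C. Survival = cfu ÷ cfu of photosensitizer-free controls.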

Escherichia coli [9] = assay: Antibacterial activity against Escherichia coli O4 measured as 4 log decrease in survival; assay type: functional
Procedure, shortened: (§4)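 Strains grown aerobically at 37 °C on brain heart agar; stationary-phase cells washed twice in PBS and adjusted to OD650 ca. 0.7 (10^8 to 10^9 cells/mL). Cells incubated with photosensitizer at various concentrations for 10 min in the dark at room temperature, then irradiated with white light at 50 mW/cm² for 30 min. Survivors counted as cfu on BHA after 16–20 h at 37 °C, expressed relative to no-photosensitizer controls. Dark controls were run without irradiation.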

Staphylococcus aureus [10] = assay: Logarithmic survival of Staphylococcus aureus ATCC 25923 at 0.1 uM after 10 mins and irradiated with white light at the fluence rate of 50 mW/cm2 for 2.5 mins relative to control; assay type: functional; settings: ATCC 25923, light or radiation study; procedure, shortened: as §1
Staphylococcus aureus [11] = assay: Logarithmic survival of methicillin-resistant Staphylococcus aureus 110 at 5 uM after 10 mins and irradiated with white light at the fluence rate of 50 mW/cm2 for 30 mins relative to control; assay type: functional; settings: light or radiation study; procedure, shortened: as §3
Staphylococcus aureus [12] = assay: Drug uptake per mg of protein in Staphylococcus aureus ATCC 25923 at 10 uM after 10 mins; assay type: ADME, organism-based; settings: in vivo; procedure, shortened: as §2
Staphylococcus aureus [13] = assay: Logarithmic survival of methicillin-resistant Staphylococcus aureus 110 at 0.1 uM after 10 mins and irradiated with white light at the fluence rate of 50 mW/cm2 for 15 mins relative to control; assay type: functional; settings: light or radiation study; procedure, shortened: as §1
Escherichia coli [14] = assay: Drug uptake per mg of protein in Escherichia coli O4 at 10 uM after 10 mins; assay type: ADME, organism-based; settings: in vivo; procedure, shortened: as §2
[15] = Photostability after irradiation with white light at the fluence rate of 50 mW/cm2 for 30 mins; assay type: ADME; settings: read-out: Stability
Staphylococcus aureus [16] = assay: Logarithmic survival of Staphylococcus aureus ATCC 25923 at 5 uM after 10 mins and irradiated with white light at the fluence rate of 50 mW/cm2 for 30 mins relative to control; assay type: functional; settings: ATCC 25923, light or radiation study; procedure, shortened: as §4
Staphylococcus aureus [17] = assay: Logarithmic survival of methicillin-resistant Staphylococcus aureus 110 at 0.25 uM after 10 mins and irradiated with white light at the fluence rate of 50 mW/cm2 for 30 mins relative to control; assay type: functional; settings: light or radiation study; procedure, shortened: as §3
Staphylococcus aureus [18] = assay: Drug uptake per mg of protein in methicillin-resistant Staphylococcus aureus 110 at 10 uM after 10 mins; assay type: ADME, organism-based; settings: in vivo; procedure, shortened: as §2
Staphylococcus aureus [19] = assay: Logarithmic survival of methicillin-resistant Staphylococcus aureus 110 at 0.1 uM after 10 mins and irradiated with white light at the fluence rate of 50 mW/cm2 for 2.5 mins relative to control; assay type: functional; settings: light or radiation study; procedure, shortened: as §1
Escherichia coli [20] = assay: Drug uptake per mg of protein in Escherichia coli O4 at 0.5 uM after 10 mins; assay type: ADME, organism-based; settings: in vivo; procedure, shortened: as §2
Staphylococcus aureus [21] = assay: Drug uptake per mg of protein in methicillin-resistant Staphylococcus aureus 110 at 2.5 uM after 10 mins; assay type: ADME, organism-based; settings: in vivo; procedure, shortened: as §2
Staphylococcus aureus [22] = assay: Logarithmic survival of Staphylococcus aureus ATCC 25923 at 0.1 uM after 10 mins and irradiated with white light at the fluence rate of 50 mW/cm2 relative to control; assay type: functional; settings: ATCC 25923, light or radiation study; procedure, shortened: as §1
Escherichia coli [23] = assay: Logarithmic survival of Escherichia coli O4 at 1 uM after 10 mins and irradiated with white light at the fluence rate of 50 mW/cm2 for 30 mins relative to control; assay type: functional; settings: O4, light or radiation study; procedure, shortened: as §4
Staphylococcus aureus [24] = assay: Logarithmic survival of Staphylococcus aureus ATCC 25923 at 0.5 uM after 10 mins and irradiated with white light at the fluence rate of 50 mW/cm2 for 30 mins relative to control; assay type: functional; settings: ATCC 25923, light or radiation study; procedure, shortened: as §4
Staphylococcus aureus [25] = assay: Drug uptake per mg of protein in methicillin-resistant Staphylococcus aureus 110 at 5 uM after 10 mins; assay type: ADME, organism-based; settings: in vivo; procedure, shortened: as §2
Staphylococcus aureus [26] = assay: Logarithmic survival of Staphylococcus aureus ATCC 25923 at 2.5 uM after 10 mins and irradiated with white light at the fluence rate of 50 mW/cm2 for 30 mins relative to control; assay type: functional; settings: ATCC 25923, light or radiation study; procedure, shortened: as §4
Staphylococcus aureus [27] = assay: Logarithmic survival of methicillin-resistant Staphylococcus aureus 110 at 0.5 uM after 10 mins and irradiated with white light at the fluence rate of 50 mW/cm2 for 30 mins relative to control; assay type: functional; settings: light or radiation study; procedure, shortened: as §3
Staphylococcus aureus [28] = assay: Logarithmic survival of Staphylococcus aureus ATCC 25923 at 0.25 uM after 10 mins and irradiated with white light at the fluence rate of 50 mW/cm2 for 30 mins relative to control; assay type: functional; settings: ATCC 25923, light or radiation study; procedure, shortened: as §4
Staphylococcus aureus [29] = assay: Logarithmic survival of Staphylococcus aureus ATCC 25923 at 0.1 uM after 10 mins and irradiated with white light at the fluence rate of 50 mW/cm2 for 30 mins relative to control; assay type: functional; settings: ATCC 25923, light or radiation study; procedure, shortened: as §1
Staphylococcus aureus [30] = assay: Logarithmic survival of Staphylococcus aureus ATCC 25923 at 10 uM after 10 mins and irradiated with white light at the fluence rate of 50 mW/cm2 for 30 mins relative to control; assay type: functional; settings: ATCC 25923, light or radiation study; procedure, shortened: as §4

Compound | survival at 0.1 µM (Staphylococcus aureus [1]) | Drug uptake (Escherichia coli [2]) | survival at 0.1 µM (Staphylococcus aureus [3]) | survival at 0.1 µM (Staphylococcus aureus [4]) | Drug uptake (Staphylococcus aureus [5]) | Drug uptake (Staphylococcus aureus [6]) | survival at 0.1 µM (Staphylococcus aureus [7]) | survival at 2.5 µM (Staphylococcus aureus [8]) | Activity (Escherichia coli [9]) | survival at 0.1 µM (Staphylococcus aureus [10]) | survival at 5 µM (Staphylococcus aureus [11]) | Drug uptake (Staphylococcus aureus [12]) | survival at 0.1 µM (Staphylococcus aureus [13]) | Drug uptake (Escherichia coli [14]) | remaining at 0.5 h [15] | survival at 5 µM (Staphylococcus aureus [16]) | survival at 0.25 µM (Staphylococcus aureus [17]) | Drug uptake (Staphylococcus aureus [18]) | survival at 0.1 µM (Staphylococcus aureus [19]) | Drug uptake (Escherichia coli [20]) | other results
O=C(O)c1ccc(-c2c3nc(c(-c4ccncc4)c4ccc([nH]4)c(-c4ccncc4)c4nc(c(-c5ccncc5)c5ccc2[nH]5)C=C4)C=C3)cc1 [PORPHIRIN] | -2.48 | 85.6 nmol/mg | -3 | 1.61 | 32.1 nmol/mg | 5.5 nmol/mg | 1.83 | -3.11 | 10 µM | 0.22 | -3.07 | 187 nmol/mg | 0.26 | 163 nmol/mg | 85% | -3.73% | -1.39% | 342 nmol/mg | 1.8 | 4.16 nmol/mg | Drug uptake (Staphylococcus aureus [21]): 47 nmol/mg; survival at 0.1 µM (Staphylococcus aureus [22]): 1.91; survival at 1 µM (Escherichia coli [23]): 1.72; survival at 0.5 µM (Staphylococcus aureus [24]): -2.39; Drug uptake (Staphylococcus aureus [25]): 143 nmol/mg; survival at 2.5 µM (Staphylococcus aureus [26]): -3.3%; survival at 0.5 µM (Staphylococcus aureus [27]): -1.58%; survival at 0.25 µM (Staphylococcus aureus [28]): -1.9; survival at 0.1 µM (Staphylococcus aureus [29]): -1.7; survival at 10 µM (Staphylococcus aureus [30]): -4.06%
C[n+]1ccc(-c2c3nc(c(-c4cc[n+](C)cc4)c4ccc([nH]4)c(-c4cc[n+](C)cc4)c4nc(c(-c5ccc(C(=O)O)cc5)c5ccc2[nH]5)C=C4)C=C3)cc1.[I-].[I-].[I-] | -1.17 | 4.35 nmol/mg | -2.12 | 1.87 | 7.77 nmol/mg | 2.08 nmol/mg | 1.96 | -2.13 | 5 µM | 0.49 | -2.29 | 17 nmol/mg | 1.82 | 6.88 nmol/mg | 67% | -3.06% | 1.68% | 18 nmol/mg | 1.84 | 1.29 nmol/mg | Drug uptake (Staphylococcus aureus [21]): 7.69 nmol/mg; survival at 0.1 µM (Staphylococcus aureus [22]): 0.82; survival at 1 µM (Escherichia coli [23]): 0.68; survival at 0.5 µM (Staphylococcus aureus [24]): -0.42; Drug uptake (Staphylococcus aureus [25]): 11.8 nmol/mg; survival at 2.5 µM (Staphylococcus aureus [26]): -2%; survival at 0.5 µM (Staphylococcus aureus [27]): 1.33%; survival at 0.25 µM (Staphylococcus aureus [28]): 1.56; survival at 0.1 µM (Staphylococcus aureus [29]): 1.87; survival at 10 µM (Staphylococcus aureus [30]): -4.36%
